Results from PubChem BioAssay AID624095 (The Scripps Research Institute Molecular Screening Center, 2012).
The source made the active and inactive calls.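 How the source made its calls: active means MIC at a fourfold reduction of 10 µM or lower; inactive means MIC at a fourfold reduction above 10 µM.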

Columns and labels:
[1] = imipenem potentiation in IMP-1 P. aeruginosa isolate, late-stage follow-up, VIM-2 MBL inhibitor project, strain KN20, clinical isolate, powder samples (AID 624095); conditions: IMP-1 P. aeruginosa KN20 growth with imipenem, OD600; measured here: max imipenem fold potentiation; stronger effect = higher value
Summary of the method: (§1)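 Compound dosing: Checkerboard two-fold serial dilutions, compound across rows | System: Log-phase bacteria | Medium: Mueller-Hinton broth with adjusted cations (CAMHB) | Measured by: Turbidity measured by optical absorbance | Incubation: Bacterial incubation of at least 18 h, 37 °C, aerobic | Also added: Imipenem in two-fold serial dilutions, orthogonal to compound | Read-out: MIC per CLSI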

[2] = test system: IMP-1 P. aeruginosa KN20 growth with imipenem, OD600; test: as above
Summary of the method: as §1

| Compound | MIC [2] | fold potentiation [1] |
| --- | --- | --- |
| CN1CCN(C(=O)CN2C(=O)/C(=C/c3c(Cl)ccc(Cl)c3Cl)SC2=S)CC1 | > 50 µM (inactive) |  |
| CCN(CC)OC(=O)CN1C(=O)/C(=C/c2c(Cl)cccc2Cl)SC1=S | > 100 µM (inactive) |  |
| CC(C)(C)OC(=O)N1CCN(NC(=O)CN2C(=O)/C(=C/c3c(Cl)ccc(Cl)c3Cl)SC2=S)CC1 | > 50 µM (inactive) |  |
| O=C(CN1C(=O)/C(=C/c2c(Cl)ccc(Cl)c2Cl)SC1=S)NCc1ccccn1 | > 50 µM (inactive) |  |
| O=C(CN1C(=O)/C(=C/c2c(Cl)ccc(Cl)c2Cl)SC1=S)NN1CCNCC1 | > 50 µM (inactive) |  |
| CN1CCN(NC(=O)CN2C(=O)/C(=C/c3c(C(F)(F)F)ccc(Cl)c3Cl)SC2=S)CC1 | > 50 µM (inactive) |  |
| CN1CCN(NC(=O)CN2C(=O)/C(=C/c3c(F)cccc3C(F)(F)F)SC2=S)CC1 | > 50 µM (inactive) |  |
| O=C(O)CN1C(=O)/C(=C/c2c(F)cccc2C(F)(F)F)SC1=S | > 50 µM (inactive) |  |
| O=C(O)CN1C(=O)/C(=C/c2c(Cl)cccc2Cl)SC1=S | > 100 µM (inactive) |  |
| O=C(CN1C(=O)/C(=C/c2c(Cl)cccc2Cl)SC1=S)NCc1ccccn1 | > 100 µM (inactive) |  |

Second part, led by results:

| MIC [2] | Compound | fold potentiation [1] |
| --- | --- | --- |
| > 50 µM (inactive) | CN1CCN(NC(=O)CN2C(=O)/C(=C/c3c(F)cccc3Cl)SC2=S)CC1 | 2 |
| > 50 µM (inactive) | CC(C)N1CCN(NC(=O)CN2C(=O)/C(=C/c3c(Cl)cccc3Cl)SC2=S)CC1 |  |
| > 50 µM (inactive) | O=C(CN1C(=O)/C(=C/c2c(Cl)cccc2Cl)SC1=S)NN1CCN(C(=O)c2ccccc2)CC1 |  |
| > 50 µM (inactive) | CN1CCN(NC(=O)CN2C(=O)/C(=C/c3c(Cl)ccc(Cl)c3Cl)SC2=S)CC1 | 2 |
| > 100 µM (inactive) | CN1CCN(NC(=O)CN2C(=O)/C(=C/c3c(Cl)cccc3Cl)SC2=S)CC1 |  |
| > 50 µM (inactive) | O=C(CN1C(=O)/C(=C/c2c(Cl)cccc2Cl)SC1=S)NN1CCNCC1 |  |
| > 50 µM (inactive) | CN1CCN(NC(=O)CN2C(=O)/C(=C/c3c(Cl)ccc(C(F)(F)F)c3Cl)SC2=S)CC1 | 2 |
| > 50 µM (inactive) | CC(=O)N1CCN(NC(=O)CN2C(=O)/C(=C/c3c(Cl)cccc3Cl)SC2=S)CC1 |  |
| > 100 µM (inactive) | CC(C)(C)OC(=O)N1CCN(NC(=O)CN2C(=O)/C(=C/c3c(Cl)cccc3Cl)SC2=S)CC1 |  |
| > 100 µM (inactive) | O=C(CN1C(=O)/C(=C/c2c(Cl)cccc2Cl)SC1=S)NN1CCCCC1 |  |
| > 50 µM (inactive) | O=C(CN1C(=O)/C(=C/c2c(Cl)ccc(Cl)c2Cl)SC1=S)NN1CCCCC1 |  |
| > 50 µM (inactive) | O=C(CN1C(=O)/C(=C/c2c(Cl)cccc2Cl)SC1=S)NN1CCN(Cc2ccccc2)CC1 |  |
